The test system of one data set is S. aureus. The data set can be described thus: Initial antibacterial screen of in silico hits. The data set is classed as cell-based, Staphylococcus aureus. The settings on record: initial screening of in silico hits.
A further data set relates to E. faecium. As to the kind of experiment: Initial antibacterial screen of in silico hits. In kind it is cell-based, Enterococcus faecium. The note with it: initial screening of in silico hits.
The next data set has as its system S. aureus VRS2. The data set can be described thus: MIC by microdilution. The note with it: Staphylococcus aureus, MRSA. The data set is classed as cell-based. In a few lines: (§1)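 S. aureus was tested by CLSI broth microdilution in cation-adjusted Mueller Hinton II broth, final inoculum 5 × 10⁵ CFU/mL, 35 °C, read after 16–20 or 20–24 h; oxacillin was tested with 2% NaCl. MIC was the lowest concentration without visible growth, in triplicate. For ATCC 29213, inocula of 5 × 10⁶ and 5 × 10⁷ CFU/mL were also tested.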

Another data set can be described thus: Pharmacokinetics in mice. The data set is classed as in vivo. In a few lines:
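Female ICR mice received a single 50 mg/kg dose, either iv in 10% DMSO/25% Tween-80/65% water or po by gavage (n = 3 per time point). Terminal blood was taken at 2 min–24 h after iv and 0.5–48 h after po, then centrifuged for plasma. Plasma was precipitated with acetonitrile containing internal standard and analysed by C18 UPLC-ESI(+)-MRM against calibration curves in blank mouse plasma.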

The test system of a further data set is S. aureus NRS100 (COL). The data set can be described thus: MIC by microdilution. The data set is classed as cell-based. The settings on record: Staphylococcus aureus. Summed up: as §1
In general terms: Dilution methods test growth across graded concentrations, often in twofold steps.

The next data set concerns S. oralis ATCC 9811. As to the kind of experiment: MIC by microdilution. The data set is classed as cell-based. The settings on record: Streptococcus oralis, ATCC9811. Summed up:
(§2)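 Streptococcal MICs came from CLSI broth microdilution in cation-adjusted Mueller Hinton II broth with 5% lysed horse blood. Final inoculum 5 × 10⁵ CFU/mL, incubation at 35 °C, read after 16–20 or 20–24 h depending on species. MIC was the lowest concentration without visible growth, determined in triplicate.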

In another data set the test system is E. faecalis ATCC 29212. As to the kind of experiment: MIC by microdilution. In kind it is cell-based. The settings on record: Enterococcus faecalis, ATCC29212. In a few lines:
(§3)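 CLSI broth microdilution in cation-adjusted Mueller Hinton II broth, final inoculum 5 × 10⁵ CFU/mL. Plates incubated at 35 °C and read after 16–20 or 20–24 h depending on species. MIC taken as the lowest concentration with no visible growth. All determinations in triplicate.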

The subject of a further data set is S. aureus ATCC 27660. The data set can be described thus: MIC by microdilution. The note with it: Staphylococcus aureus, ATCC27660. In kind it is cell-based. Summed up:
as §1

Another data set deals with S. aureus VRS1. The data set can be described thus: MIC by microdilution. The note with it: Staphylococcus aureus, MRSA. In kind it is cell-based. Summed up:
as §1

Data set [1] relates to DNA synthesis (replication) of S. aureus. As to the kind of experiment: Macromolecular synthesis assay, [methyl-3H]-thymidine incorporation. The note with it: S. aureus ATCC 29213, logarithmic phase; 0.25 and 0.5 μg/mL. In kind it is cell-based, Staphylococcus aureus. In a few lines: (§4)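 Mid-exponential S. aureus ATCC 29213 in brain heart infusion was labelled with 1 μCi/mL ³H-precursor for 10 min at 37 °C before test compound addition (0.25, 0.5 μg/mL). Controls: ciprofloxacin (thymidine), rifampicin (uridine), tetracycline (leucine), fosfomycin (alanine). Samples every 20 min up to 2 h, precipitated in 20% cold TCA, filtered, scintillation-counted. Triplicates, repeated at least twice; % inhibition versus control.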
(In general: Incorporation of labelled thymidine or its analogues reports DNA synthesis.)

Data set [2] concerns S. hemolyticus ATCC 29970. As to the kind of experiment: MIC by microdilution. The settings on record: Streptococcus pyogenes, ATCC29970. The data set is classed as cell-based.
The test system of a further data set is S. aureus NRS119. The data set can be described thus: MIC by microdilution. The data set is classed as cell-based. The note with it: Staphylococcus aureus. Summed up: as §1
The test system of data set [3] is RNA synthesis (transcription) of S. aureus. The data set can be described thus: Macromolecular synthesis assay, [5-3H]-uridine incorporation. The data set is classed as cell-based, Staphylococcus aureus. The note with it: S. aureus ATCC 29213, logarithmic phase; 0.25 and 0.5 μg/mL. Summed up:
as §4

A further data set deals with S. aureus NRS120. The data set can be described thus: MIC by microdilution. The note with it: Staphylococcus aureus. The data set is classed as cell-based. Summed up: as §1
Data set [4] concerns T7 polymerase transcription of the dacB gene encoding E. coli PBP4. As to the kind of experiment: In vitro transcription assay. The settings on record: 0.5, 5, 50 and 160 μg/mL, 2 h at 37 °C. In kind it is biochemical. In a few lines:
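Template was pET24a carrying E. coli K12 dacB without the 90-bp signal-peptide region, linearized with XhoI, 2 μL at 0.5 μg/μL per reaction. Run with a T7 transcription kit, test compound or negative control, then iced. DNaseI (37 °C, 15 min) and EDTA with 65 °C for 10 min followed. Transcripts diluted 30-fold and run on a 1% denaturing formaldehyde gel in MOPS pH 7.0.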

The next data set has as its system S. aureus ATCC 29213. As to the kind of experiment: MIC by microdilution. The data set is classed as cell-based. The settings on record: Staphylococcus aureus, ATCC29213. In a few lines: as §1
The test system of a further data set is S. pyogenes ATCC 49399. As to the kind of experiment: MIC by microdilution. In kind it is cell-based. The note with it: Streptococcus pyogenes, ATCC49399. Summed up: as §2
For another data set, the system named is E. faecium NCTC 7171. As to the kind of experiment: MIC by microdilution. The data set is classed as cell-based. The note with it: Enterococcus faecium, NCTC7171. In a few lines:
as §3

Another data set in a line: Hemolysis assay. The settings on record: horse, washed red blood cells from horse whole blood. In kind it is cell-based, horse.
A further data set has as its system S. epidermis ATCC 35547. The data set can be described thus: MIC by microdilution. The data set is classed as cell-based. In a few lines: as §3
Another data set concerns E. faecalis 201 (Van S). As to the kind of experiment: MIC by microdilution. The note with it: Enterococcus faecalis. The data set is classed as cell-based. Summed up: as §3
Data set [5] deals with purified recombinant PBP2a (Staphylococcus aureus, UniProt P07944). The data set can be described thus: Continuous spectrophotometric PBP2a inhibition assay with nitrocefin. The data set is classed as biochemical, MRSA.
Sequence of purified recombinant PBP2a (P07944 whole entry): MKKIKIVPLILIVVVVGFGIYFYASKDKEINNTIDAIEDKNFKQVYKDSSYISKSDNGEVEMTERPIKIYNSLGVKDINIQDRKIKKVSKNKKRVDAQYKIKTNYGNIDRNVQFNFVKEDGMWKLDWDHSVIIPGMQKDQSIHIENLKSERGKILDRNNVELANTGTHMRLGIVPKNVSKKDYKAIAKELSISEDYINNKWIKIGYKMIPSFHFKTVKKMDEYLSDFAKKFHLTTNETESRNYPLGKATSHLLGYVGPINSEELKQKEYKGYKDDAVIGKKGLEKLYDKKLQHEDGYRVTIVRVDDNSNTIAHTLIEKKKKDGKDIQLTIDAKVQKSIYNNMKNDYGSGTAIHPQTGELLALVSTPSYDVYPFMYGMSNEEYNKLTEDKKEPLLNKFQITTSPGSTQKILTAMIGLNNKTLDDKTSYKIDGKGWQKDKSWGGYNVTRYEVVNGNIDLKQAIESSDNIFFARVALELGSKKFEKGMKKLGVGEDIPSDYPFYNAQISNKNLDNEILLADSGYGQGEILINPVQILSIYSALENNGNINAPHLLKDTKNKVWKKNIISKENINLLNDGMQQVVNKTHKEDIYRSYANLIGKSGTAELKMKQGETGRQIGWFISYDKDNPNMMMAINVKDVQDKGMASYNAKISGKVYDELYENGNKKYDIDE
Another data set concerns E. faecium 106 (Van R). As to the kind of experiment: MIC by microdilution. In kind it is cell-based. The note with it: Enterococcus faecium. Summed up: as §3
Data set [6] has as its system protein synthesis (translation) of S. aureus. The data set can be described thus: Macromolecular synthesis assay, L-[4,5-3H]-leucine incorporation. In kind it is cell-based, Staphylococcus aureus. The settings on record: S. aureus ATCC 29213, logarithmic phase; 0.25 and 0.5 μg/mL. In a few lines:
as §4

Data set [7] concerns E. coli S30 extract coupled transcription and translation system. As to the kind of experiment: In vitro transcription/translation assay. The note with it: concentrations of up to 160 μg/mL (80-fold above the MIC). In kind it is biochemical. Summed up: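 The coupled system used the E. coli S30 extract (circular DNA) with a pUC19 lacZ template. Test compound was added at 0.5, 5, 50 and 160 μg/mL alongside a negative control. Reactions ran 2 h at 37 °C and were stopped on ice for 5 min. β-Galactosidase was quantified by o-nitrophenyl-β-D-galactoside hydrolysis, read at 420 nm against a standard curve.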

Data set [8] deals with peptidoglycan synthesis of S. aureus. The data set can be described thus: Macromolecular synthesis assay, D-[2,3-3H]-alanine incorporation. In kind it is cell-based, Staphylococcus aureus. The note with it: S. aureus ATCC 29213, logarithmic phase; 0.25 and 0.5 μg/mL. In a few lines: as §4
In data set [9] the test system is S. aureus ATCC 27660 (MRSA). As to the kind of experiment: Mouse peritonitis infection model. The settings on record: mice, antibiotic 3 vs 4. The data set is classed as in vivo, Staphylococcus aureus. Summed up: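 Female ICR mice (6–8 weeks, 17–20 g) were infected intraperitoneally with 0.5 mL MRSA ATCC 27660 at 5 × 10⁷ CFU/mL in 5% mucin. The inoculum was grown in brain heart infusion and adjusted to OD540 0.5. A single oral gavage dose was given 1 h post-infection (n = 6/group), with linezolid 10 mg/kg as positive control. Survival was monitored over 2 days.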

Data set [10] concerns E. faecium 119–39A (Van S). The data set can be described thus: MIC by microdilution. In kind it is cell-based. The note with it: Enterococcus faecium. In a few lines:
as §3

Where [11] appears, read: ICR, mouse, plasma, iv, 50 mg/kg.
Where [12] appears, read: female, ICR, mouse, plasma, po, 50 mg/kg.

Values after ≈ are worked out from the molar mass of the structure shown. Where only a bound is given, the exact number is not on record here.

`Fc1ccc(-c2nc(-c3ccc(Oc4ccc(C(F)(F)F)cc4)cc3)no2)cc1` [Compound 1, 5-(4-Fluorophenyl)-3-(4-(4-(trifluoromethyl)phenoxy)phenyl)-1,2,4-oxadiazole]: the “MIC (in words)” value against S. aureus and against E. faecium was “poor but reproducible MIC” each time.

Consider `Oc1ccc(-c2nc(-c3ccc(Oc4ccc(C(F)(F)F)cc4)cc3)no2)cc1` [Compound 3, 4-(3-(4-(4-(Trifluoromethyl)phenoxy)phenyl)-1,2,4-oxadiazol-5-yl)phenol], for which the MIC against S. aureus VRS2 came to 2 µg/mL (≈ 5.02 µM); against S. aureus NRS100 (COL), 2 µg/mL (≈ 5.02 µM); with S. oralis ATCC 9811 it was 32 µg/mL (≈ 80.3 µM); in the data set on E. faecalis ATCC 29212, 2 µg/mL (≈ 5.02 µM); in the data set on S. aureus ATCC 27660 it was 2 µg/mL (≈ 5.02 µM); with S. aureus VRS1, 2 µg/mL (≈ 5.02 µM). For the same molecule, the MIC in data set [2] is 2 µg/mL (≈ 5.02 µM); with S. aureus NRS119, 2 µg/mL (≈ 5.02 µM); against S. aureus NRS120 it was 2 µg/mL (≈ 5.02 µM); with S. aureus ATCC 29213, 2 µg/mL (≈ 5.02 µM); in the data set on S. pyogenes ATCC 49399, over 32 µg/mL; in the data set with E. faecium NCTC 7171 it was 2 µg/mL (≈ 5.02 µM). The MIC against S. epidermis ATCC 35547 amounted to 2 µg/mL (≈ 5.02 µM); against E. faecalis 201 (Van S), 2 µg/mL (≈ 5.02 µM); in the data set on E. faecium 106 (Van R) it was 2 µg/mL (≈ 5.02 µM); in [10], 1 µg/mL (≈ 2.51 µM). Besides, the results for the AUC(0-inf) in “Pharmacokinetics in mice” (setting [11]) and in “Pharmacokinetics in mice” (setting [12]) were 44200 ng·h/mL and 43700 ng·h/mL, respectively. In “Pharmacokinetics in mice” (setting [11]), the Vd came out at 0.37 L/kg. For the same molecule, the Cmax in the data set “Pharmacokinetics in mice” (setting [12]) came to 2500 ng/mL. For the same molecule, the Tmax in “Pharmacokinetics in mice” (setting [12]) was found to be 2 h. Moreover, in “Pharmacokinetics in mice” (mice, 50 mg/kg iv, compound 3 vs compound 2, compound 4 vs compound 3), the “higher systemic exposure relative to comparator compound” value stood at 2 fold. Moreover, the “volume of distribution (in words)” value in the data set “Pharmacokinetics in mice” (mice, single 50 mg/kg iv) is recorded as “moderate volume of distribution”. Moreover, in data set [1], the “inhibition of replication (DNA synthesis)” value is “did not inhibit”. Moreover, in [3], the inhibition of transcription entry is given as “did not inhibit”. For the same molecule, the “effect on dacB mRNA band intensities” value in data set [4] is listed as “no effect”. Further, in “Hemolysis assay”, the hemolysis at 1 h, 64 μg/mL turned out to be 3%. In addition, the IC50 in [5] was 20.1 µM. Moreover, the inhibition of translation entry in data set [6] is listed as “did not inhibit”. In addition, the “effect on β-galactosidase formation” value in data set [7] is on record as “no effect”. For the same molecule, in [8], the “inhibition of peptidoglycan synthesis” value was “inhibited peptidoglycan synthesis”. Further, in [9], the “efficacy following po dosing (comparison)” value was “superior efficacy”.

A word on the MIC: it is the lowest concentration found to suppress growth. As a reminder, the AUC(0-inf) is total exposure, with the tail of the curve extrapolated. Read a low AUC(0-inf) as less exposure. One may read the Vd as a proportionality between amount in the body and measured concentration, not a real space. The Cmax is the maximum level reached in the sampled fluid or tissue. The Tmax is the time from dosing to the highest level. The IC50 is the concentration at which inhibition is half-maximal.

Values taken from PMC3985699 (Journal of the American Chemical Society, 2014).
